Screening data as filed in PubChem BioAssay.
NPY Y2 blocker = antagonists of human neuropeptide Y receptor Y2; NPY-Y2 expressing cells, antagonist mode; actives 0.99% (n = 140,000); inhibition, % at 2.7 µM; P49146; in the data active means inhibition above about 17%
NPY1 pot ag = potentiates or activates human NPY-Y1 receptor. P25929. NPY-Y1 expressing cells, potentiator/agonist activation. activation, % at 3.6 µM. actives 0.37% (n = 220,000). AID 1304; in the data active means activation above about 33%, passing the limit was not always enough;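 further: cells stimulated with NPY at EC10 then isoproterenol at EC100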
Target sequence (P25929 whole entry, looked up): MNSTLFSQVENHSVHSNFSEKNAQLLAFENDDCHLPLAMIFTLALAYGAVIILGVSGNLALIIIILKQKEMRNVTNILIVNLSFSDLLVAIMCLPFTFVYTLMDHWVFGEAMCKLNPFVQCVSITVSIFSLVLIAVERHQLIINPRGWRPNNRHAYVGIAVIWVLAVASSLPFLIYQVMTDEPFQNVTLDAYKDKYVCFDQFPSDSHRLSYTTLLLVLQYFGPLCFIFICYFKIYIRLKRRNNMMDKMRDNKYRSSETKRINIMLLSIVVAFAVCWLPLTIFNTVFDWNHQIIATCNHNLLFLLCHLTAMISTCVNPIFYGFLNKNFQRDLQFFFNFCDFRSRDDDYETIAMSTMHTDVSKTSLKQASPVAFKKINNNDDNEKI
PGE2 EP2 inh = EP2 receptor (human) inhibition. P43116. C6 glioma cells expressing human EP2, cAMP TR-FRET; cells stimulated with saturating PGE2. inhibition, % at 25 µM. actives 0.52% (n = 260,000). AID 1422;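 active means percent inhibition above 40 after rounding to a whole number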;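 further: rat C6 glioma host cells with rolipram phosphodiesterase inhibitor present; the protocol text gives 20 µM as final concentration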
EP2 mod = EP2 receptor (human) modulation. EP2-expressing cells, cAMP HTRF FRET, PGE2 co-stimulation. actives 0.83% (n = 260,000). AID 940. induction, % at 25 µM. P43116;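 active means compounds whose cAMP rise, as percent of the full-agonist control response, exceeds 60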;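 further: rat C6 glioma line stably carrying human EP2 under a CMV promoter; the protocol text gives 20 µM as final concentration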
NPY Y1 blocker = antagonists of human neuropeptide Y receptor Y1 | inhibition, % at 3.6 µM | P25929 | HEK293-CNG Y1 cells, membrane potential fluorescence; NPY at EC95, then isoproterenol | actives 1% (n = 200,000);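 active means inhibition above the campaign mean inhibition of all tested compounds plus 3 SD, cut at about 20% in these data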
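Material: Y1- and CNG-channel-expressing HEK293 cells / Probe or stimulus: NPY 25 nM then isoproterenol 1 µM plus Ro 20-1724 25 µM / Doses: 3.6 µM single dose, DMSO 0.4% / Schedule: compound incubation 1 h at room temperature, readout 45 min post-stimulation / Signal: membrane potential fluorescence / Benchmarks: isoproterenol-only wells as full block versus NPY-plus-isoproterenol wells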
NPY2 pot ag = human NPY-Y2 potentiation or agonism, primary screen; AID 1359; cells expressing NPY-Y2, potentiator/agonist read-out; activation, % at 3.6 µM; actives 0.45% (n = 220,000); in the data active means activation above about 27%;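 further: cells stimulated with NPY near EC25 plus isoproterenol at EC100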
Large screens that a line does not name were inactive; ! = repeats disagree. Most compounds without a hit are left out; they make up all but 2.8% or so of the library.

Cc1ccc(NCC(O)C(O)C(O)CO)c(N=Nc2ccccc2)c1C (configuration not stated)	NPY1 pot ag 99.4, NPY2 pot ag 97.5 (no result: NPY Y2 blocker, NPY Y1 blocker)
Cn1ccnc1C1(O)CC2CCC(C1)N2C(=O)c1ccccc1F (configuration not stated)	none (no result: NPY Y2 blocker, NPY1 pot ag, PGE2 EP2 inh, NPY Y1 blocker, NPY2 pot ag)
Cc1cc(SCC(=O)c2ccc(Br)cc2)cc(C)[o+]1	PGE2 EP2 inh 48.2 (no result: NPY Y2 blocker, NPY1 pot ag, NPY Y1 blocker, NPY2 pot ag)
Cc1cc(C)nc(NS(=O)(=O)c2ccc(NC(=S)NC(=O)/C=C/c3cccs3)cc2)n1	PGE2 EP2 inh 63.1 (no result: NPY Y2 blocker, NPY1 pot ag, NPY Y1 blocker, NPY2 pot ag)
O=C(/C=C/c1ccco1)Nc1ccccc1C(=O)Nc1cccc(C(=O)O)c1	NPY1 pot ag 48.0, NPY2 pot ag 42.7 (no result: NPY Y2 blocker, NPY Y1 blocker)
Cc1ccc2[nH]c(=O)c(CN(C(=O)Nc3ccccc3Cl)C3CCCCC3)cc2c1	none (no result: NPY Y2 blocker, NPY1 pot ag, NPY Y1 blocker, NPY2 pot ag)
Cc1cc(C)cc(NS(=O)(=O)c2ccc(NC(=S)NC(=O)c3cccs3)cc2)c1	PGE2 EP2 inh 41.9
O=C(CSc1nc2c(c(C(F)(F)F)n1)CCc1ccccc1-2)NCCc1ccccc1	none (no result: NPY Y2 blocker, NPY1 pot ag, NPY Y1 blocker, NPY2 pot ag)
Cc1ccc(Nc2nc(CSc3nnc(-c4ccccc4)n3C)cs2)cc1	none
O=C1OC2(c3ccc(O)cc3Oc3cc(O)ccc32)c2c1c(-c1ccccc1)c(-c1ccccc1)c(-c1ccccc1)c2-c1ccccc1	PGE2 EP2 inh 45.2 (no result: NPY Y2 blocker, NPY1 pot ag, NPY Y1 blocker, NPY2 pot ag)
CCCN(CCC)S(=O)(=O)c1ccc(Cl)c([N+](=O)[O-])c1	NPY1 pot ag 76.6, NPY2 pot ag 77.1 (no result: NPY Y2 blocker)
CC1CCN(CC(=O)Nc2ccccc2-c2ccccc2)CC1	EP2 mod 64.5!
CSc1ccccc1N=Cc1nc(-c2ccccc2)oc1O	EP2 mod 60.6
CC12CC(NC(=O)N1c1ccc(C(=O)N3CCN(c4ccccn4)CC3)cc1)c1ccccc1O2 (configuration not stated)	NPY1 pot ag 51.6, NPY2 pot ag 34.9
O=C(NCCN1CCOCC1)c1ccccc1-c1ccccc1	none
Cc1nc(SCC(=O)Nc2ccc(F)cc2)nc2c1CCCC2	PGE2 EP2 inh 54.2 (no result: NPY Y2 blocker, NPY1 pot ag, NPY Y1 blocker, NPY2 pot ag)
C[N+](C)(C)CCCSc1nc2ccccc2[nH]1	PGE2 EP2 inh 41.9 (no result: NPY Y2 blocker, NPY1 pot ag, NPY Y1 blocker, NPY2 pot ag)
O=C(O)CCC(=O)c1ccc2c(c1)OCCO2	NPY Y2 blocker 18.1, NPY Y1 blocker 28.6
CCc1nn(C(C)C(=O)O)c(=O)c2cc3sccc3n12 (configuration not stated)	none (no result: NPY Y2 blocker, NPY1 pot ag, NPY Y1 blocker, NPY2 pot ag)
CCc1ccc2[nH]c(=O)c(CN(Cc3cccs3)S(=O)(=O)c3ccc(F)cc3)cc2c1	none (no result: NPY Y2 blocker, NPY1 pot ag, NPY Y1 blocker, NPY2 pot ag)
COc1ccc(CCN2C(=O)C(O)=C(C(C)=O)C2c2ccccc2F)cc1OC (configuration not stated)	none (no result: NPY Y2 blocker, NPY1 pot ag, NPY Y1 blocker, NPY2 pot ag)
CC1CCN(CC(=O)Nc2ccccc2C(=O)c2ccccc2)CC1	EP2 mod 63.4 (no result: NPY Y2 blocker)
O=C(CSc1nnc(-c2ccccc2)n1-c1ccccc1)c1cccs1	NPY1 pot ag 49.1, NPY2 pot ag 31.1 (no result: PGE2 EP2 inh)
C=CCn1c(-c2ccccc2)ccc(C#N)c1=O	EP2 mod 64.1
Cn1nc(C(F)(F)F)c(-c2ccc(Br)cc2)c1NC(=O)Nc1ccc(F)cc1F	NPY1 pot ag 108.3, NPY2 pot ag 99.4 (no result: NPY Y2 blocker, NPY Y1 blocker)
CC(C)NC(=O)C1CCN(C(=O)c2cc3sccc3n2Cc2ccc(F)cc2)CC1	none
CCNc1nc(SCc2ccccc2)nc(N2CCOCC2)n1	EP2 mod 63.0
c1ccc(N/N=C2\CCCc3ccccc32)nc1	none (no result: NPY Y2 blocker)
O=C(/C=C/c1ccco1)Nc1ccccc1C(=O)O	none (no result: NPY Y2 blocker)
O=S1(=O)N[C@H]2CC[C@H]3NS(=O)(=O)N[C@H]4CC[C@@H](N1)N4S(=O)(=O)N23	PGE2 EP2 inh 45.3 (no result: NPY Y2 blocker, NPY1 pot ag, NPY Y1 blocker, NPY2 pot ag)
COC(=O)c1ccc(OCC2c3cc(OC)c(OC)cc3CCN2C(C)=O)cc1 (configuration not stated)	none (no result: NPY Y2 blocker)
COc1ccc(-c2cc(C(F)(F)F)nc(SCCC(=O)NCc3cccs3)n2)cc1	none (no result: NPY Y2 blocker, NPY1 pot ag, NPY Y1 blocker, NPY2 pot ag)
COc1ccc(CNc2ncnc3c2[nH]c2ccccc23)cc1	PGE2 EP2 inh 60.4 (no result: NPY Y2 blocker, NPY Y1 blocker)
CCc1ccc2[nH]c(=O)c(CN(Cc3ccco3)C(=S)Nc3ccccc3OC)cc2c1	none (no result: NPY Y2 blocker, NPY1 pot ag, NPY Y1 blocker, NPY2 pot ag)
COc1ccc2c(c1OC)C(=O)N1c3ccccc3C(=O)N(c3ccccc3)C21 (configuration not stated)	NPY Y2 blocker 23.0
Cc1ccc(CN(CCCn2ccnc2)Cc2ccc(N(C)C)cc2)s1	none (no result: NPY Y2 blocker, NPY1 pot ag, NPY Y1 blocker, NPY2 pot ag)
CC1(c2ccccc2)CC(c2ccccc2)=Nc2ccccc2N1 (configuration not stated)	EP2 mod 87.8 (no result: NPY Y2 blocker, NPY Y1 blocker)
COC(=O)c1c(NC(=O)C2Nc3ccccc3NC2=O)sc2c1CCCC2 (configuration not stated)	none (no result: NPY Y2 blocker, NPY1 pot ag, NPY Y1 blocker, NPY2 pot ag)
CCCCNC(=O)C(=O)N/N=C/c1ccc(OCc2ccccc2)cc1	none (no result: NPY Y2 blocker)
Clc1cccc(Cl)c1CSc1cc2c(nn1)-c1ccccc1CC2	none
CC[n+]1c(/C=C/c2ccc(N(C)C)cc2)ccc2cc(C)ccc21	none (no result: NPY Y2 blocker, NPY1 pot ag, NPY Y1 blocker, NPY2 pot ag)
CN(C)c1ccc(/C=C/c2ccc3c4ccccc4ccc3[n+]2-c2ccccc2)cc1	NPY2 pot ag 58.0 (no result: NPY Y2 blocker)
O=C(COc1ccccc1)Nc1ccc(S(=O)(=O)N2CCOCC2)cc1	PGE2 EP2 inh 52.2
